Assay results pooled from the literature.
CDK7 with cyclin H: Cyclin-dependent kinase 7, with cyclin H (CDK7, Homo sapiens, UniProt P50613)
BAZ1A: Bromodomain adjacent to zinc finger domain protein 1A (BAZ1A, Homo sapiens, UniProt Q9NRL2)
MTNR1B: Melatonin receptor type 1B (MTNR1B, Homo sapiens, UniProt P49286)

Structure (SMILES)	target	test	system	conditions	quantity	value
COc1cc2c(NC3CCN(C(C)C)CC3)nc(C3CCCCC3)nc2cc1OCCCN1CCCC1	Histone-lysine N-methyltransferase EHMT2 (EHMT2, Homo sapiens, UniProt Q96KQ7)	thermal stability, DSF		100 µM	ΔTm	4 °C
COc1cc2c(cc1OC)[C@@H]1Cc3ccc(OC)c(OC)c3CN1CC2	CDK7 with cyclin H	enzyme activity, inhibitor, ADP detection		10 µM	inhibition	-19%
Oc1ccc(-c2nc(-c3ccncc3)c(-c3ccc(F)cc3)[nH]2)cc1	BAZ1A	thermal stability, DSF		10 µM	ΔTm	0.34 °C
c1ccc(-c2nc(NCC(c3ccccc3)c3ccccc3)c3ccccc3n2)cc1	Sodium-dependent dopamine transporter (Slc6a3, Rattus norvegicus, UniProt P23977)	transporter uptake, inhibitor, radiometric		12.8 µM	remaining activity	30%
COc1cc(/C=C/C(=O)O)ccc1O	CDK7 with cyclin H	enzyme activity, inhibitor, ADP detection		10 µM	inhibition	-9.7%
CCc1ccc2scc(CCNC(C)=O)c2c1	MTNR1B	cAMP, agonist, TR-FRET	CHO-K1	20 min	Emax	75%
C[C@@H]1C(=O)O[C@H]2C[C@@]34[C@H]5C[C@@H](C(C)(C)C)[C@]36[C@@H](OC(=O)[C@@H]6O)O[C@@]4(C(=O)O5)[C@]21O	CDK7 with cyclin H	enzyme activity, inhibitor, ADP detection		10 µM	inhibition	35.3%
COc1cc2c(CCNC(C)=O)c[nH]c2cc1I	MTNR1B	GTPγS binding, agonist, radiometric		cell membranes	Emax	97%
C=C1CC[C@@H]2[C@](C)(CO)[C@H](O)CC[C@@]2(C)[C@@H]1C/C=C1/C(=O)OC[C@H]1O	CDK7 with cyclin H	enzyme activity, inhibitor, ADP detection		10 µM	inhibition	34.6%
COc1ccc2ncn(CCNC(C)=O)c2c1	MTNR1B	β-arrestin recruitment, agonist	MT2		Emax	75%
C[S+]([O-])c1ccc(-c2nc(-c3ccncc3)c(-c3ccc(F)cc3)[nH]2)cc1 (stereo not shown)	BAZ1A	thermal stability, DSF		10 µM	ΔTm	1.03 °C
ON=CC1=C(C=Cc2ccccc2)CCC1	Fibroblast growth factor 23 (Homo sapiens, UniProt Q9GZV9)	thermal stability, DSF		200 µM	ΔTm	16.5 °C
COCC(CNC(C)=O)c1cccc2ccc(OC)cc12 (stereo not shown)	MTNR1B	cAMP, agonist, TR-FRET	CHO-K1	20 min	Emax	67%
